From ChEMBL document CHEMBL4038301 (J Med Chem, 2017) come the findings set out here.

Series [1] concerns Brain. Nature of the series: Unbound drug level in Sprague-Dawley rat brain at 10 mg/kg, po after 1 hr post dose by LC/MS/MS analysis. It is filed as ADME, organism-based. To be noted: in vivo.
Series [2] deals with Rattus norvegicus. Nature of the series: MRT in Sprague-Dawley rat at 1 mg/kg, iv up to 24 hrs post dose by LC/MS/MS analysis. In kind it is ADME, organism-based. To be noted: in vivo.
Series [3] concerns Plasma. Nature of the series: Unbound plasma concentration in Sprague-Dawley rat at 10 mg/kg, po after 1 hr post dose by LC/MS/MS analysis. In kind it is ADME, organism-based. The following applies: in vivo.
A short description of series [4]: Ratio of drug level in Sprague-Dawley rat brain to plasma at 10 mg/kg, po after 1 hr post dose by LC/MS/MS analysis. It is filed as ADME, organism-based.
Series [5] in a line: Total plasma concentration in Sprague-Dawley rat at 10 mg/kg, po after 1 hr post dose by LC/MS/MS analysis. It is filed as ADME, organism-based.
A short description of series [6]: Ratio of unbound drug level in Sprague-Dawley rat brain to plasma at 10 mg/kg, po after 1 hr post dose by LC/MS/MS analysis. It is filed as ADME, organism-based.
Series [7] relates to Rattus norvegicus. Nature of the series: Terminal half life in Sprague-Dawley rat at 1 mg/kg, iv up to 24 hrs post dose by LC/MS/MS analysis. In kind it is ADME, organism-based. To be noted: in vivo. The method in brief: (§1)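 Male Sprague–Dawley rats (250–350 g, n=2), dual-cannulated (carotid artery and jugular vein). Dosed 1.0 mg/kg IV into the jugular vein in 10% ethanol, 50–70% PEG 400 and 20–40% saline.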

In series [8] the test system is Rattus norvegicus. The experiment in a line: Volume of distribution at steady state in Sprague-Dawley rat at 1 mg/kg, iv up to 24 hrs post dose by LC/MS/MS Analysis. The following applies: in vivo. It is filed as ADME, organism-based. The method in brief: as §1
A short description of series [9]: Total drug level in Sprague-Dawley rat brain at 10 mg/kg, po after 1 hr post dose by LC/MS/MS analysis. To be noted: read-out: Drug uptake. It is filed as ADME, organism-based.
Series [10] deals with Cynomolgus monkey. Nature of the series: Cmax in cynomolgus monkey at 5 mg/kg administered via nasogastric gavage up to 24 hrs by LC/MS/MS analysis. More on the design: dose 5 mg/kg, route nasogastric. The following applies: in vivo, po. In kind it is ADME, organism-based, Macaca fascicularis.
Series [11] deals with Rattus norvegicus. Nature of the series: Cmax in Sprague-Dawley rat at 10 mg/kg, administered via nasogastric gavage up to 24 hrs by LC/MS/MS analysis. It is filed as ADME, organism-based. More on the design: dose 10 mg/kg, route nasogastric. The following applies: in vivo, po.
Series [12] is described as follows: Plasma clearance in cynomolgus monkey at 0.5 mg/kg, iv up to 24 hrs by LC/MS/MS analysis. In kind it is ADME, organism-based, Macaca fascicularis.
Series [13] in a line: (§2) Terminal half life in cynomolgus monkey at 0.5 mg/kg, iv up to 24 hrs by LC/MS/MS analysis. To be noted: in vivo, read-out: beta t1/2. In kind it is ADME, organism-based, Macaca fascicularis.
The subject of series [14] is Rattus norvegicus. The experiment in a line: Oral bioavailability in Sprague-Dawley rat at 10 mg/kg, administered via nasogastric gavage up to 24 hrs by LC/MS/MS analysis. It is filed as ADME, organism-based. The following applies: in vivo.
Series [15] relates to Rattus norvegicus. The experiment in a line: AUC in Sprague-Dawley rat at 10 mg/kg, administered via nasogastric gavage up to 24 hrs by LC/MS/MS analysis. It is filed as ADME, organism-based. More on the design: time < 24 hr, dose 10 mg/kg, route nasogastric. The following applies: in vivo, po.
For series [16], the system named is Cynomolgus monkey. Nature of the series: Oral bioavailability in cynomolgus monkey at 5 mg/kg administered via nasogastric gavage up to 24 hrs by LC/MS/MS analysis. To be noted: in vivo. It is filed as ADME, organism-based, Macaca fascicularis.
Series [17] deals with Cynomolgus monkey. The experiment in a line: AUC in cynomolgus monkey at 5 mg/kg administered via nasogastric gavage up to 24 hrs by LC/MS/MS analysis. It is filed as ADME, organism-based, Macaca fascicularis. The following applies: in vivo, po. More on the design: dose 5 mg/kg, time < 24 hr, route nasogastric.
For series [18], the system named is Rattus norvegicus. Nature of the series: Tmax in Sprague-Dawley rat at 10 mg/kg administered via nasogastric gavage up to 24 hrs by LC/MS/MS analysis. The following applies: in vivo, po. It is filed as ADME, organism-based.
Series [19] relates to Cynomolgus monkey. The experiment in a line: MRT in cynomolgus monkey at 0.5 mg/kg, iv up to 24 hrs by LC/MS/MS analysis. In kind it is ADME, organism-based, Macaca fascicularis. To be noted: in vivo.
Series [20] in a line: Drug level in Harlan CD1 mouse brain at 3 mg/kg, ip at 15 mins. In kind it is ADME, organism-based. The following applies: read-out: Drug uptake.
Series [21] concerns Cynomolgus monkey. Described as §2. The following applies: in vivo, 24 h. In kind it is ADME, organism-based, Macaca fascicularis.
A short description of series [22]: Half life in human cryopreserved hepatocytes at 5 uM measured by LC/MS/MS analysis. In kind it is ADME, cell-based, Hepatocyte. The method in brief: (§3)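 Pooled human cryopreserved hepatocytes (19 donors, mixed gender), thawed and resuspended in KHB. Compound 5 µM final, shaken at 37 °C. Aliquots quenched in acetonitrile with carbamazepine at 0, 15, 30, 60 and 120 min. Percent parent remaining measured by LC/MS/MS. Midazolam served as positive control.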

The test system of series [23] is Brain. The experiment in a line: Unbound concentration in Harlan CD1 mouse brain at 3 mg/kg, ip at 15 mins by equilibrium dialysis method. The following applies: in vivo. It is filed as ADME, organism-based. For orientation: In equilibrium dialysis free small molecules cross a membrane that holds back macromolecules.
Series [24] in a line: Apparent permeability across apical to basolateral side in MDCK cells expressing human MDR1 at 2 uM after 30 mins by LC-MS/MS. It is filed as ADME, cell-based, Canis lupus familiaris. The following applies: dog, 0.5 h.
Series [25] in a line: Apparent permeability across apical to basolateral side in human Caco2 cells at 2 uM after 10 mins by LC-MS/MS. The following applies: caco-2, 10 min. In kind it is ADME, cell-based. In general terms: Passage across Caco-2 layers is used to estimate intestinal permeability.
A short description of series [26]: Intrinsic clearance in human cryopreserved hepatocytes assessed per million cells at 5 uM measured after 15 to 120 mins by LC/MS/MS analysis. It is filed as ADME, cell-based, Hepatocyte. The method in brief: as §3
The nature of series [27]: Drug metabolism in cynomolgus monkey hepatic S9 fraction assessed as AO-mediated metabolite formation by LC/MS analysis. It is filed as ADME, Macaca fascicularis, Liver.
The nature of series [28]: Apparent permeability across basolateral to apical side in MDCK cells expressing human MDR1 at 2 uM after 30 mins by LC-MS/MS. It is filed as ADME, cell-based, Canis lupus familiaris. The following applies: dog, 0.5 h.
Series [29] can be described thus: Plasma clearance in cynomolgus monkey at 0.2 mg/kg, iv up to 24 hrs by LC/MS/MS analysis. In kind it is ADME, organism-based, Macaca fascicularis.

Usually MRT stands for a mean duration of stay, worked out from the concentration-time curve. The term Vdss denotes a proportionality between amount in the body and measured concentration, not a real space. As for `Cc1cc(Oc2cnc(C)nc2)cc(C(=O)Nc2ccc(F)cn2)n1`, in [1], the “Drug uptake(free)” value is 142 nM. The same compound yielded an MRT in [2] of 3.18 h. For the same compound, the “Cp(f)” value in series [3] is reported as 390 nM. The BPR in series [4] was 0.67. Also, the concentration at 1 h in series [5] stood at 4820 nM; in [9], 3220 nM. Also, the “K(p,uu,brain)” value in [6] is listed as 0.36. Further, the “beta t1/2” value in series [7] turned out to be 3.82 h. The compound also registered a Vdss in [8] of 1.2 L/kg.

In series [2], `CCc1cccc(NC(=O)c2cc(Oc3cncnc3)cc(C)n2)n1` displayed an MRT of 1.33 h. The “beta t1/2” value in [7] was found to be 6.73 h. Besides, the Vdss in series [8] is 6.6 L/kg.

One may read the Cmax as the highest concentration seen after dosing. What is called clearance is the volume of plasma or blood freed of the substance per unit of time. For orientation: AUC means the area under the concentration-time curve, a measure of exposure. The Tmax is the time at which the peak concentration occurs. Regarding `Cc1cc(Oc2cncc(F)c2)cc(C(=O)Nc2ccc(F)cn2)n1`, in series [1], the “Drug uptake(free)” value was 31.6 nM. The Cmax is 1360 nM in [10] and 3330 nM in [11]. Moreover, the figures for the mean residence time MRT in [2] and in series [19] were 3.47 h and 5.05 h, respectively. Further, in series [12], the clearance stood at 13.3 mL/min/kg. Also, the half-life in [13] was determined as 9.38 h. In series [3], the “Cp(f)” value was determined as 38.6 nM. Besides, the figures for the F in [14] and in series [16] were 71% and 35%, respectively. The “K(p,uu,brain)” value in series [6] is 0.82. Moreover, in series [7], the “beta t1/2” value came to 4.68 h. The AUC is 38 µM·h in series [15] and 6.43 µM·h in series [17]. Further, the Tmax in [18] is 1.5 h. In [8], this compound had a Vdss of 1.9 L/kg.

In general, Papp refers to the rate of passage across a membrane or cell layer, normalised by area and donor concentration. For the compound `Cc1cc(Oc2cncnc2)cc(C(=O)Nc2ccc(F)cn2)n1`, the concentration at […] in series [20] turned out to be 1480 nM. The “Drug uptake(free)” value in series [1] amounted to 201 nM; in [23], 115 nM. Moreover, the highest concentration (Cmax) in [10] amounted to 1720 nM; in series [11], 4340 nM. For the same compound, the MRT in [2] was found to be 1.55 h; in series [19], 2.72 h. This compound also gave a clearance in [12] of 15.5 mL/min/kg. Moreover, the “beta t1/2” value was 5.03 h in series [21] and 6.5 h in series [7]. The “Cp(f)” value in [3] was 318 nM. This compound also displayed a t1/2 in series [22] of 5.37 h. Moreover, the values for the F in [14] and in [16] were 53% and 44%, respectively. The concentration at 1 h in series [5] turned out to be 3000 nM; in series [9], 2580 nM. Besides, the results for the Papp in series [24], in series [25] and in series [28] were 6.2 ×10⁻⁶ cm/s, 6.5 ×10⁻⁶ cm/s and 7.2 ×10⁻⁶ cm/s, respectively. Moreover, the CLH in series [26] came to 1.43 µL/min. The results for the AUC in series [15] and in [17] were 14.6 µM·h and 7.32 µM·h, respectively. Besides, the Tmax in series [18] was 0.5 h. For the same compound, the Drug metabolism entry in series [27] was “Metabolite_Detected”. Further, in [8], the Vdss was 1.8 L/kg.

Regarding `Cc1csc(NC(=O)c2cc(F)cc(Oc3cncnc3)c2)n1`, the F in [14] is given as less than 5%. In addition, the clearance in [29] worked out at 24 mL/min/kg.

As to `Cc1cccc(NC(=O)c2cc(Oc3cncc(F)c3)cc(C)n2)n1`, in series [2], the MRT was 2 h. In addition, the “beta t1/2” value in series [7] was 4.47 h. The Vdss in series [8] stood at 4.5 L/kg.

Turning to `Cc1cc(Oc2cncc(F)c2)cc(C(=O)Nc2cccc(F)n2)n1`, in [2], the mean residence time MRT came to 2.62 h. Besides, the “beta t1/2” value in series [7] was 1.37 h. The same compound returned a Vdss in series [8] of 11 L/kg.

On to `Cc1cccc(NC(=O)c2cc(Oc3cncnc3)cc(C)n2)n1`, for which, in series [2], the MRT was determined as 0.65 h. Further, the “beta t1/2” value in [7] came out at 1.75 h. The Vdss in series [8] worked out at 1.6 L/kg.
